The source of these data is ChEMBL document CHEMBL1129267, “Aryl 1-but-3-ynyl-4-phenyl-1,2,3,6-tetrahydropyridines as potential antipsychotic agents: synthesis and structure-activity relationships” (J Med Chem, 1996).

For orientation: ED50 means the dose that gives a 50% effect, or the effect in half of the subjects. As a reminder, the Ki is a dissociation constant, usually derived from enzyme kinetics or from competition with a known ligand. The EC50 is the concentration needed to bring the measured effect to its halfway point.

In test [1] the test system is Rattus norvegicus. The test can be described thus: In vivo inhibition of locomotor activity in the rat following p.o. administration. Type of test: functional. Conditions: po.
Test [2] deals with T1, Adrenergic receptor alpha-1 (Rattus norvegicus, UniProt P15823+P23944+P43140).
T1 sequence (P15823 whole entry): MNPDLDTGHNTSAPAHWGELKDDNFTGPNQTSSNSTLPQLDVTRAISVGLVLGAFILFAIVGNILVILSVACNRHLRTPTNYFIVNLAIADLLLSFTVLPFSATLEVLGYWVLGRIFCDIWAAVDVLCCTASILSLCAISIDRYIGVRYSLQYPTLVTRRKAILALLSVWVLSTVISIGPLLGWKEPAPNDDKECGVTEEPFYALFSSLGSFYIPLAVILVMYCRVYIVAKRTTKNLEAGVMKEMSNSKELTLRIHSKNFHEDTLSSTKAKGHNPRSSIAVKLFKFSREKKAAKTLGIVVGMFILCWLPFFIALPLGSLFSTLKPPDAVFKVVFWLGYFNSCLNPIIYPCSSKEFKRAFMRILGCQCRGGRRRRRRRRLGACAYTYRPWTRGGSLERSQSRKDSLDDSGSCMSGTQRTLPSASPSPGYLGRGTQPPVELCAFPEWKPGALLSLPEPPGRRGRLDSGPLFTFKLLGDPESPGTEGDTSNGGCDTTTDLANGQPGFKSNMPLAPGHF
T1 sequence (P23944 whole entry): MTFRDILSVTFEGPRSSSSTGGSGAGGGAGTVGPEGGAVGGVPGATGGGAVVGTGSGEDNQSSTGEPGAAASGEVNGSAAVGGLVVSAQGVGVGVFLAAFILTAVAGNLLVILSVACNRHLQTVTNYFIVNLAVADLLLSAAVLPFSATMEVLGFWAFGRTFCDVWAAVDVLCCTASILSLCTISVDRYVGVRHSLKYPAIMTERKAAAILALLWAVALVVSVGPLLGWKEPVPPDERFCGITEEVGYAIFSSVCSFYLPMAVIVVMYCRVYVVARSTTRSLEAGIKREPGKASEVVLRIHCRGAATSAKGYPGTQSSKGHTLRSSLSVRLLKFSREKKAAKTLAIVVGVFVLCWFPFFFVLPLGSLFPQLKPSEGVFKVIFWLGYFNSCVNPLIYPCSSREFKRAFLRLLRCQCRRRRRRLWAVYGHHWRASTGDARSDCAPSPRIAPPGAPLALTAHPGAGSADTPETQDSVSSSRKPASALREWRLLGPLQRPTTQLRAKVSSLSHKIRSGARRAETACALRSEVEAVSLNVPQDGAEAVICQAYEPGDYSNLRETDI
T1 sequence (P43140 whole entry): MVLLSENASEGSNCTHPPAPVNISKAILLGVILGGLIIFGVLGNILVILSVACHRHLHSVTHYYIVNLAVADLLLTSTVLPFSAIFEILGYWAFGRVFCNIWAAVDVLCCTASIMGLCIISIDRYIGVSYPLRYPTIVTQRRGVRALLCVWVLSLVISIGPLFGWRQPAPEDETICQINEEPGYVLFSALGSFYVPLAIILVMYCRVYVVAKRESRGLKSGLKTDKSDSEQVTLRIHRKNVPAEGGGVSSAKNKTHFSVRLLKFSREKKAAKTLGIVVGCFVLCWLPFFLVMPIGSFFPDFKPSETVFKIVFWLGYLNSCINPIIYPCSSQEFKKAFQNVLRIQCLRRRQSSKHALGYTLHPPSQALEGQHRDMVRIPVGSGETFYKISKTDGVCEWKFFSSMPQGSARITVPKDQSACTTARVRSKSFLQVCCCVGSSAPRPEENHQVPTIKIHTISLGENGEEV
The test can be described thus: Binding affinity against Alpha-1 adrenergic receptor using radioligand [3H]prazosin binding assay. The test is classed as protein assay. In outline:
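Inhibition of [³H]prazosin (0.1 nM final) binding in rat cortex membranes; phentolamine (10 µM final) defines nonspecific binding.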

In test [3] the target is T2, D(2) dopamine receptor (Rattus norvegicus, UniProt P61169). Put plainly: Binding affinity at Dopamine receptor D2 in rat striatal membrane by [3H]spiperone displacement. The test is classed as cell membranes, Striatum. In outline:
(§1)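 Rat striatal membranes; [³H]spiperone 0.2 nM final; nonspecific binding defined with (+)-butaclamol 1.0 µM final. Four to six concentrations, each run in triplicate; Ki obtained by nonlinear regression analysis.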

The target of test [4] is D(2) dopamine receptor (Homo sapiens, UniProt P14416). The test can be described thus: […] Dopamine receptor D2 mitogenesis measured as [3H]thymidine incorporation in CHO p-5 cells expressing human D2 receptors. The method, boiled down:
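CHO p-5 cells transfected with human D2L are grown 2 days at 37 °C in medium with 10% calf serum, rinsed, and switched to serum-free medium plus compound in water. After 16-17 h, [³H]thymidine (1 µCi/well) is added for 4 h; cells are harvested onto filters and counted.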

The target in the next test is D(1A) dopamine receptor (Rattus norvegicus, UniProt P18901). The test is classed as cell membranes, Brain, Membrane.
Sequence of D(1A) dopamine receptor (P18901 whole entry): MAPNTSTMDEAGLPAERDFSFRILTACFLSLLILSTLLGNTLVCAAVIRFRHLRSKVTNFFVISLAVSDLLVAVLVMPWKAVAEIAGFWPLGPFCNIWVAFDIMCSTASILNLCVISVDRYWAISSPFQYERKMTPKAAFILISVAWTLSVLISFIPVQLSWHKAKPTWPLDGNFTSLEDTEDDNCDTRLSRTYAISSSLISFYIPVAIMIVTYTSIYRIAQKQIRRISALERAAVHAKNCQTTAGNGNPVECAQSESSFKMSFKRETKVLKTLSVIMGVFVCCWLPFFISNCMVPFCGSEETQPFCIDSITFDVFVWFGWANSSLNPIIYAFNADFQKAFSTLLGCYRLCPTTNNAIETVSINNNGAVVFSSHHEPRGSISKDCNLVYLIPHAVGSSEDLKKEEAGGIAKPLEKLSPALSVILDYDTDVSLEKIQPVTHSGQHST
The target in another test is D(3) dopamine receptor (Homo sapiens, UniProt P35462). Put plainly: Binding affinity against human Dopamine receptor D3 in CHO-K1 cells using [3H]spiperone as radioligand. The test is classed as cell-based.
Sequence of D(3) dopamine receptor (P35462 whole entry): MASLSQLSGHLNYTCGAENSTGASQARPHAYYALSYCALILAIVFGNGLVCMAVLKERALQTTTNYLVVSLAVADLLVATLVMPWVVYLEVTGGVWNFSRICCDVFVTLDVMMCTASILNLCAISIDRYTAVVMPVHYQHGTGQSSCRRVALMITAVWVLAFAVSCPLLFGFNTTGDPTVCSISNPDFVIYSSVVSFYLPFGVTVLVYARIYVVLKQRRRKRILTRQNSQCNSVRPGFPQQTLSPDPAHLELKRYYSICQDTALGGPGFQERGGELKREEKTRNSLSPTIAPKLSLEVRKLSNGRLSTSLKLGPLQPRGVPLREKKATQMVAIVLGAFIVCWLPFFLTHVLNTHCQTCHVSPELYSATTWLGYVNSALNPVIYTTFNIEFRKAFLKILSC
The target in test [5] is T2, D(2) dopamine receptor. Put plainly: Binding affinity against Dopamine receptor D2 in CHO-K1 cells using radioligand [3H]NPA binding assay. The test is classed as cell-based.
A further test concerns Monkey. Put plainly: Compound was tested for inhibition of conditioned avoidance after administering perorally(po) in squirrel monkeys. The test is classed as functional. Conditions: Cebidae, in Saimiri.
For test [6], the system named is Rattus norvegicus. The test can be described thus: Percent decrease of the firing rate of rat substantia nigra DA neurons at a dose of 2.5 mg/kg ip. Type of test: functional. Conditions: route intraperitoneal.
For test [7], the target named is T3, 5-hydroxytryptamine receptor 1A (Rattus norvegicus, UniProt P19327).
T3 sequence (P19327 whole entry): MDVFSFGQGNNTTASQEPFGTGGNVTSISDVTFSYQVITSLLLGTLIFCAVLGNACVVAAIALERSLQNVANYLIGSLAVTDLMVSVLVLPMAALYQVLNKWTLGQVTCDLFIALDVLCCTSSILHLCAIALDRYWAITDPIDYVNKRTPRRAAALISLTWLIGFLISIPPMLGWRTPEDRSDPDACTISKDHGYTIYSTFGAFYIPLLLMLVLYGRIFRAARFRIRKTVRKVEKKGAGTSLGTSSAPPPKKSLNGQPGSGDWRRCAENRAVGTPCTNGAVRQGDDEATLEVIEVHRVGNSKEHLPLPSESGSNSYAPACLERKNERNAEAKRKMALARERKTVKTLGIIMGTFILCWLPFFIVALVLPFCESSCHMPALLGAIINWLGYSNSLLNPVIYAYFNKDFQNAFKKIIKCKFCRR
Put plainly: Binding affinity against serotonin 5-hydroxytryptamine 1A receptor using radioligand [3H]8-OH-DPAT binding assay. In outline:
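Rat hippocampal membranes labelled with [³H]-8-OH-DPAT (0.4 nM final); nonspecific binding with 8-OH-DPAT (1 µM).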

The target in the next test is T4, D(4) dopamine receptor (Homo sapiens, UniProt P21917).
T4 sequence (P21917 whole entry): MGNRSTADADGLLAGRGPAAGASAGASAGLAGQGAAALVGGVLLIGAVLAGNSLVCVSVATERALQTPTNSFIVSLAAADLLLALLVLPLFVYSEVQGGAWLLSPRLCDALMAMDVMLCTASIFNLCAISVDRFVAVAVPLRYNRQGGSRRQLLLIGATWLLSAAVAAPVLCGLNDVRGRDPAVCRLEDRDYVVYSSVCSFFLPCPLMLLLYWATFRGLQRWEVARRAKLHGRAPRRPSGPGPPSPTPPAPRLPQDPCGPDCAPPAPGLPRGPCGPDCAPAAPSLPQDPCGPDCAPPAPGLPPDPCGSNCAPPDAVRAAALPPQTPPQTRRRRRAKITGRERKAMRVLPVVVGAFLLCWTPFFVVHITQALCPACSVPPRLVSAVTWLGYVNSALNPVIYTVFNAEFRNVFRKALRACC
The test can be described thus: Binding affinity against human Dopamine receptor D4 in CHO-K1 cells using [3H]spiperone as radioligand. Type of test: cell-based. The method, boiled down:
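Human D4.2 receptor expressed in CHO K1 cells; [³H]spiperone 0.2 nM final; nonspecific binding defined with haloperidol 1.0 µM final.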

Test [8] has as its target T2, D(2) dopamine receptor. Put plainly: Compound was evaluated for their affinity against dopamine receptor D2 by displacing [3H]-spiperone in rat striatal membrane. The test is classed as cell membranes, Striatum. The method, boiled down: as §1
Test [9] relates to Mus musculus. The test can be described thus: (§2) Compound was tested for the inhibition of locomotor activity (LMA)by administering Intraperitoneally in mouse. The test is classed as functional. The note with it: ip.
Test [10] relates to Rattus norvegicus. The test can be described thus: Compound was tested for the inhibition of locomotor activity (LMA)by administering orally in rat. The test is classed as functional. The note with it: po. The method, boiled down: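 Rats dosed orally 1 h before a 30 min test in darkened cylindrical photobeam chambers. Percent inhibition of locomotor activity relative to vehicle-treated animals; ED50 derived from three to six doses, n = 6-18 animals/dose.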

For test [11], the system named is Mus musculus. Described as §2. Conditions: ip. Type of test: functional. In outline:
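Mice dosed ip, then tested immediately for 1 h in darkened cylindrical photobeam chambers. Percent inhibition of locomotor activity relative to vehicle-treated animals; ED50 derived from three to six doses, n = 6-18 animals/dose.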
The source holds these as a separate data set.

Bounds are passed on as bounds.

Sequence of D(2) dopamine receptor (Homo sapiens, UniProt P14416) (P14416 whole entry): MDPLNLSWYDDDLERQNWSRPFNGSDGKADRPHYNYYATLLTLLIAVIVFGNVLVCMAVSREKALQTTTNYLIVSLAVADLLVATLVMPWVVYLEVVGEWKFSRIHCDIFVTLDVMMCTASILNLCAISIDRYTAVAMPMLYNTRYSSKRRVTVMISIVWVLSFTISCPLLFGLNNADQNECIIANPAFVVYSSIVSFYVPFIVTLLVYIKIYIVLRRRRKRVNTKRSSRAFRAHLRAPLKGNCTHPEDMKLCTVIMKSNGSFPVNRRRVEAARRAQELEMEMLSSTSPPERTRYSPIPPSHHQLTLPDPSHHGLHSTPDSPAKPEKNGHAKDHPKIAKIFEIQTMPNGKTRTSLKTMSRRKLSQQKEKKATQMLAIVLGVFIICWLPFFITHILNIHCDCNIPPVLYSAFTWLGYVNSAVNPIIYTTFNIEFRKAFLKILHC
T2 sequence (P61169 whole entry): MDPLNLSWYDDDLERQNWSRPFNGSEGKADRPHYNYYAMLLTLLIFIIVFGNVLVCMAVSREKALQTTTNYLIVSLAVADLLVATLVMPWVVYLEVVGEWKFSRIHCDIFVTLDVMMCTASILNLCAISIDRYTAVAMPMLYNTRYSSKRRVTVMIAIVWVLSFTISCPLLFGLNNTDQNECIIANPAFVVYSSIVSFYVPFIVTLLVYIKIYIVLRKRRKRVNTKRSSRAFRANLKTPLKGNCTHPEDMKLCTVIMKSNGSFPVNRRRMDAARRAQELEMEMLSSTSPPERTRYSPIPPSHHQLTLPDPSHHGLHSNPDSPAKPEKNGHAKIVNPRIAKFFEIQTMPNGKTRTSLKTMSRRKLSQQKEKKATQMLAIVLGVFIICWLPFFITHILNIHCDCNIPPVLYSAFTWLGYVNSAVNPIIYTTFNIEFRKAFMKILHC

With `C(#Cc1cnc2ccccc2c1)CCCN1CC=C(c2ccccc2)CC1`, the 50% effect level in the test with Rattus norvegicus [1] (ED50) was put at a dose of 18.6 mg/kg.
As for `Nc1ccc(C#CCCN2CC=C(c3ccccc3)CC2)nc1`, the Ki in [2] is 57.5 nM; on D(2) dopamine receptor [3] it was 63 nM; on D(1A) dopamine receptor, greater than 10000 nM; on D(3) dopamine receptor it was 2.6 nM; at D(2) dopamine receptor [5], 1.9 nM; in test [7], 69 nM. At D(4) dopamine receptor, this compound registered a Ki of 371 nM. Besides, at D(2) dopamine receptor [4], the EC50 was found to be 1.3 nM. The ED50 with Monkey was 0.43 mg/kg; with Rattus norvegicus [1], 1.7 mg/kg. Besides, the Decrease in the test with Rattus norvegicus [6] came to 100%.
In the case of `Oc1ccc(C#CCCN2CC=C(c3ccccc3)CC2)cc1`, the inhibition constant Ki on D(2) dopamine receptor [8] stood at 54 nM. Also, the ED50 is 1.5 mg/kg with Mus musculus [9] and greater than 30 mg/kg in the test with Rattus norvegicus [10].
Consider `COc1ccc(C#CCCN2CC=C(c3ccccc3)CC2)cc1`, for which the affinity at D(2) dopamine receptor [3], expressed as Ki, was 327 nM. Further, the figures for the ED50 with Rattus norvegicus [1] and in the test on Mus musculus [9] were greater than 30 mg/kg and 3.3 mg/kg, respectively.
`C(#Cc1ccc2occc2c1)CCN1CC=C(c2ccccc2)CC1`: the Ki at D(2) dopamine receptor [3] stood at 440 nM. In addition, the ED50 in the test on Rattus norvegicus [1] came out at 10.6 mg/kg; in the test with Mus musculus [9], 2.5 mg/kg.
With `C(#Cc1cccnc1)CCN1CC=C(c2ccccc2)CC1`, the inhibition constant (Ki) in [2] was 14.1 nM; on D(2) dopamine receptor [3] it was 37 nM; on D(1A) dopamine receptor, 5000 nM; on D(3) dopamine receptor, 20 nM; on D(2) dopamine receptor [5], 3.3 nM; in test [7], 555 nM. On D(4) dopamine receptor, the Ki was determined as 681 nM. This compound showed an EC50 on D(2) dopamine receptor [4] of 1.7 nM. Also, the ED50 in the test with Monkey amounted to 10.1 mg/kg; with Rattus norvegicus [1] it was 1.4 mg/kg. Further, the Decrease in the test with Rattus norvegicus [6] is recorded as 100%.
The compound `Fc1ccc(N2CCN(CCC#Cc3cccnc3)CC2)cc1` came in with a Ki at D(2) dopamine receptor [3] of 1670 nM. The ED50 with Mus musculus [11] is 4.7 mg/kg; in the test with Rattus norvegicus [1], 4.3 mg/kg.
At D(2) dopamine receptor [3], `C(#Cc1cncc2ccccc12)CCN1CC=C(c2ccccc2)CC1` showed an inhibition constant (Ki) of 73 nM. Also, the ED50 in the test with Rattus norvegicus [1] stood at 3.8 mg/kg.
As to `C(#Cc1ccccn1)CCN1CC=C(c2ccccc2)CC1`, the Ki on D(2) dopamine receptor [3] was 136 nM. This compound returned an ED50 with Rattus norvegicus [1] of 15.8 mg/kg.
In the case of `C(#Cc1ccccc1)CCN1CC=C(c2ccccc2)CC1`, on D(2) dopamine receptor [8], the affinity corresponds to a Ki of 284 nM. Also, the values for the ED50 in the test with Mus musculus [9] and in the test with Rattus norvegicus [10] were 9.5 mg/kg and 20.5 mg/kg, respectively.
In the case of `C(#Cc1ccncc1)CCN1CC=C(c2ccccc2)CC1`, the Ki in test [2] is 25.8 nM; at D(2) dopamine receptor [3], 32 nM; at D(3) dopamine receptor it was 6.5 nM; on D(2) dopamine receptor [5], 4.1 nM; in [7], 593 nM; at D(4) dopamine receptor, 570 nM. For the same compound, the EC50 at D(2) dopamine receptor [4] was determined as 1 nM. Also, the ED50 in the test with Monkey amounted to 11.9 mg/kg; in the test on Rattus norvegicus [1], 4.4 mg/kg. In the test with Rattus norvegicus [6], the Decrease is on record as 93%.
